Sampled rows, rich in hits. Any-hit rate of the full collection: about 2.2%.
S100A4 MyoIIA = inhibitors of human S100A4 binding to myosin IIA peptide. P26447. S100A4/TAMRA-MyoIIA peptide fluorescence polarization. inhibition, % at 10.7 µM. actives 0.14% (n = 360,000). AID 652163;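 active means mean inhibition of at least 70% across replicates, with every replicate also reaching that level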
Target sequence (P26447 whole entry, looked up): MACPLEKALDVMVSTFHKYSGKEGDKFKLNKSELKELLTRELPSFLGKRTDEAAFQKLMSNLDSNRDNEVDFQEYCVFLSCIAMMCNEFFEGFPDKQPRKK
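Compound dosing: one dose per compound; test system: human S100A4 monomer with TAMRA-labelled myosin IIA peptide; probe or stimulus: TAMRA-labelled myosin IIA heavy-chain peptide probe, 5 nM; medium: HEPES buffer with Ca2+, pH 7.2; schedule: 5 min incubation before reading; benchmarks: neutral control DMSO, positive control TFP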
CFTR F508del cor = CFTR F508del correction in bronchial cells. CFBE cells, YFP halide quenching; stimulated with forskolin plus potentiator P3; % fluorescence drop versus neutral controls. activity (quench increase), % at 7.58 µM. actives 0.36% (n = 350,000);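 active means mean added fluorescence quench of at least 8% versus neutral control, with both replicates also reaching 8%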;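 further: cells transiently co-express mutant CFTR-F508del with the halide-sensitive YFP; corrector assay measuring rescue of mutant channel to the surface after 24 h compound exposure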
dFosB activator = activators of mouse delta FosB homodimer; P13346; purified delta FosB, TAMRA-CDK5 oligo fluorescence polarization; percent of positive-control signal above neutral wells; activation, % at 25 µM; actives 0.99% (n = 340,000); AID 493131;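 active means mean activation above about 17%, with every replicate also reaching it, limit read from the data, passing the limit was not always enough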
Target sequence (P13346 whole entry, looked up): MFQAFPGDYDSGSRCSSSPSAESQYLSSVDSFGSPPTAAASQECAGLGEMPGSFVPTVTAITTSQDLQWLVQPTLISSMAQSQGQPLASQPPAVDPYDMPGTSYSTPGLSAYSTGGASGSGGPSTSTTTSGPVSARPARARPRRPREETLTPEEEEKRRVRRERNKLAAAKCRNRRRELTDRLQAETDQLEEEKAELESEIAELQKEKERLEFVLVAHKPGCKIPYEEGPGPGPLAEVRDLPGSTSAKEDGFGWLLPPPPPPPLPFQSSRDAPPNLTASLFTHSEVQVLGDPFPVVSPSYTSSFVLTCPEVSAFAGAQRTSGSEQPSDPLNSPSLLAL
FGF22 binding = shifts melting point of recombinant human FGF22 | Q9HCT0 | recombinant FGF22 thermal shift, SYPRO orange fluorescence; percent of sucrose octasulfate shift, DMSO zero | activity (Tm shift, normalised), % at 9.99 µM | actives 1.5% (n = 340,000) | AID 651658;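 active means mean Tm shift, scaled 0 neutral to 100 positive control, at about 1.3% or above, every replicate too, limit read from the data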
Target sequence (Q9HCT0 whole entry, looked up): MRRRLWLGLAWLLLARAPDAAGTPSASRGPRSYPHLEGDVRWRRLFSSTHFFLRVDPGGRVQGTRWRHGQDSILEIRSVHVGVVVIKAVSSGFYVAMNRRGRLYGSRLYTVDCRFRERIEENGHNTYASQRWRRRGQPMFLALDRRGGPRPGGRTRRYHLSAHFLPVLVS
A number is an active result; – = inactive; · = no result shown; ! = a repeat was not active.

SMILES	S100A4 MyoIIA	CFTR F508del cor	dFosB activator	FGF22 binding
Cc1ccc(-c2ccc3c(c2)O[C@H](CN(C)C(=O)Nc2ccc(C(F)(F)F)cc2)[C@@H](C)CN([C@@H](C)CO)S3(=O)=O)cc1	–	8.7	·	–
O=C(Nc1cccc(F)c1)Nc1cccc(Cl)c1	–	–	–	–
CC(C)=CC(=O)OCC(=O)Nc1ccc(SC(F)F)cc1	–	–	–	44
O=C(NCCc1ccc(O)c(Br)c1)c1ccc(Br)o1	–	–	·	1.7
CC(=O)c1c(C)[nH]c(C(=O)OCc2nnc(-c3ccc([N+](=O)[O-])cc3)o2)c1C	–	9.2	–	–
Cc1ccc(-c2cnc3c(c2)C(=O)N([C@H](C)CO)C[C@@H](C)[C@@H](CN(C)C(=O)c2cccnc2)O3)cc1	–	–	·	–
C=CCNC(=O)[C@@H]1[C@H]2C(=O)O[C@H](c3ccccc3)[C@H](c3ccccc3)N2[C@H](c2ccc(OCCO)cc2)[C@@]12C(=O)Nc1ccc(C#CCCO)cc12	–	–	·	–
Cc1ccc(NS(=O)(=O)c2c(F)cc(F)c(Cl)c2F)cc1S(=O)(=O)N1CCOCC1	–	–	–	44
COc1ccc(NC(=O)C2CC(=O)n3c(nc4ccccc43)N2)cc1 (configuration not stated)	–	–	34	–
CCOc1ccc(C(=O)NCC(=O)N2CCN(Cc3ccccc3)CC2)cc1	–	10.0	–	–
Cc1ccnc(NC(=O)c2ccc(Cl)cc2Cl)n1	–	–	·	43.1
COc1cccc(S(=O)(=O)N(C)C[C@@H]2Oc3cc(C4=CCCC4)ccc3S(=O)(=O)N([C@@H](C)CO)C[C@H]2C)c1	–	9.3	·	–
C[C@@H]1CCCCO[C@H](CN(C)Cc2ccc3c(c2)OCO3)[C@@H](C)CN([C@@H](C)CO)C(=O)c2cc(NS(=O)(=O)c3ccccc3)ccc2O1	–	–	·	·
COc1ccc(/C=N/NC(=O)c2sc(C)nc2C)cc1	–	–	–	43
Cc1nn(-c2ccccc2)c(C)c1/C=C1\C(=O)N(C)C(=S)N1C	–	–	–	43.3
COc1ccc(C(=O)NCCNc2ccc([N+](=O)[O-])cc2)cc1	–	–	–	67
COCCOC(=O)N1C(=O)[C@@]2(c3cc(C#Cc4ccc(OC)cc4)ccc31)[C@H](C(=O)N1CCN(c3ncccn3)CC1)[C@H]1C(=O)O[C@H](c3ccccc3)[C@H](c3ccccc3)N1[C@@H]2c1ccccc1OCCO	–	–	·	–
C[C@H]1CN([C@@H](C)CO)C(=O)c2cc(Br)cnc2O[C@H]1CN(C)C(=O)c1ccccc1F	139	–	·	–
N#C/C(=C\c1cccnc1)C(=O)Nc1ccccc1	·	·	–	·
Nc1nc(NCCCN2CCOCC2)nc(Nc2ccc(F)cc2)c1[N+](=O)[O-]	·	·	31	·
COc1ccc2c(Cl)c(C(=O)NC3CCS(=O)(=O)C3)sc2c1 (configuration not stated)	·	·	–	·
C[C@@H]1CCCCO[C@@H](CN(C)C(=O)Nc2ccc(F)cc2)[C@H](C)CN([C@@H](C)CO)C(=O)c2cc(NC(=O)Nc3ccc(C(F)(F)F)cc3)ccc2O1	–	–	·	1.4
O=C(NCC[C@@H]1CC[C@@H](NS(=O)(=O)Cc2ccccc2)[C@@H](CO)O1)C1CCCC1	–	–	·	–
COc1cc(C(=O)c2ccccc2Cl)c([N+](=O)[O-])cc1OC	–	–	–	44
CCO[C@H]1OC(C(=O)O)=C[C@@H](c2ccc3c(c2)OCO3)[C@@H]1CCCO	–	–	–	44!
SMILES	S100A4 MyoIIA	CFTR F508del cor	dFosB activator	FGF22 binding
COc1ccccc1C(=O)NNC(=O)c1ccccc1F	–	–	–	43.7
COc1ccc(NC(=O)Nc2ccc3c(c2)C(=O)N([C@H](C)CO)C[C@H](C)[C@H](CN(C)S(=O)(=O)c2ccc(Cl)cc2)O3)cc1	–	–	·	–
Nc1ccc(C(=O)Nc2ccc3nc(-c4cccnc4)[nH]c3c2)cc1	·	·	–	·
COc1ccc(-[n+]2c(C)cc(/C=C3\Sc4ccccc4N3C)cc2C)cc1	–	–	28.6	–
CC1(C)SC(=Nc2ccccc2)N(S(=O)(=O)c2ccccc2)C1=O	–	–	–	–
COc1ccc(Cc2noc(CN3CCN(Cc4cccc(Cl)c4)CC3)n2)cc1OC	–	·	–	44
CN1CCN(C(=O)C[C@@H]2C[C@H]3c4cc(NC(=O)c5ccc6c(c5)OCO6)ccc4O[C@H]3[C@@H](CO)O2)CC1	–	–	·	–
O=C(O)CCCN1C(=O)c2ccc(C(=O)c3cccc([N+](=O)[O-])c3)cc2C1=O	–	–	–	43
CCOc1ncccc1C(=O)Nc1ccc(F)c(F)c1	–	–	–	43
CC(CC(=O)O)CC(=O)Nc1cccc([N+](=O)[O-])c1 (configuration not stated)	–	–	–	43
CCOc1ccc(/C=C2/SC(=S)N(C(C(=O)O)c3ccccc3)C2=O)cc1OCC (configuration not stated)	–	·	–	7.5
CC(=O)Nc1ccc(C(=O)c2ccccc2)cc1	·	·	–	·
CC(=O)N(C)C[C@@H]1Oc2cc(C#CCC(C)C)ccc2S(=O)(=O)N([C@H](C)CO)C[C@H]1C	–	–	·	–
CO[C@@H]1CN(C)C(=O)c2cc(NS(=O)(=O)c3ccc(C)cc3)ccc2OC[C@@H](C)N(Cc2nccs2)C[C@@H]1C	–	–	·	·
O=C(C1CCC1)N1CCCCN2[C@@H](CO)[C@H](c3ccc(C#CC4CCCC4)cc3)[C@@H]2C1	–	–	·	–
Cc1noc(C)c1S(=O)(=O)N(C)C[C@H]1Oc2ccc(N(C)C)cc2CC(=O)N([C@H](C)CO)C[C@H]1C	129	–	·	·
O=C(C[C@@H]1CC[C@H]2[C@@H](COC[C@H](O)CN2S(=O)(=O)c2cccc(Cl)c2)O1)Nc1ccc(-c2ccccc2)cc1	–	–	·	2.7
COc1ccc(S(=O)(=O)CC(=O)Nc2ccccc2Cl)cc1	–	–	–	43.4
CCCc1nc(SCC(=O)Nc2cc(C)on2)c2ccccc2n1	·	·	–	·
Cc1noc(C)c1S(=O)(=O)N(C)C[C@@H]1Oc2ccc(NS(=O)(=O)c3ccc(Cl)cc3)cc2CC(=O)N([C@H](C)CO)C[C@H]1C	–	–	·	–
COc1ccccc1CC(=O)c1ccccc1OC	–	–	–	43.5
COc1ccc(C(=O)N/C(=C\c2ccc3c(c2)OCO3)C(=O)Nc2ccc(C(=O)O)cc2)cc1	–	–	–	–
O=C(NCCc1c[nH]c2ccccc12)c1ccc(Br)o1	–	–	–	2.3
O=C(C[C@H]1CC[C@@H](NC(=O)Nc2ccccc2F)[C@H](CO)O1)NCc1ccccc1	–	–	·	–
O=C(CSc1nnc(-c2ccccc2)c(-c2ccccc2)n1)NCC1CCCO1 (configuration not stated)	–	–	–	43
CCCSc1nc(C)c2cc(C)cc(C)c2n1	·	·	–	·
O=C(C[C@H]1C=C[C@H](NC(=O)c2cccc(F)c2)[C@H](CO)O1)Nc1nccs1	–	–	·	–
Cc1ccc(S(=O)(=O)N(CC(=O)NCC2CCCO2)c2cccc([N+](=O)[O-])c2)cc1 (configuration not stated)	–	–	–	–
COc1cc([N+](=O)[O-])ccc1NC(=O)CC(C)C	·	·	–	·
COc1ccc(-c2cc(=O)oc3cc(OC(C)C(=O)NCc4ccccn4)ccc23)cc1 (configuration not stated)	–	–	–	48.8

Screening results deposited in PubChem by Broad Institute.
